Laboratory results reported in ChEMBL document CHEMBL1828575, “Design, synthesis and antiproliferative activities of biarylolefins based on polyhydroxylated and carbohydrate scaffolds” (Eur J Med Chem, 2011).

How the values were obtained:
Assay type in all cases: functional
[1] = tested on: NCI-H226; assay: Antitumor activity against human NCI-H226 cells after 48 hrs by SRB assay; conditions: NCI-H226, 48 h
Procedure, shortened: (§1)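 NCI60 panel in RPMI 1640 with 5% FBS and 2 mM L-glutamine. Cells were plated at 5000–40,000/well by doubling time, held 24 h, then time-zero plates were TCA-fixed. Five concentrations (10-fold or half-log dilutions of DMSO stocks) were applied for 48 h at 37 °C, 5% CO2. Cells were fixed with cold TCA (10% final adherent, 16% suspension) and stained with 0.4% SRB. Bound dye was dissolved in 10 mM Tris and read at 515 nm. GI50, TGI and LC50 were calculated per line.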

[2] = tested on: MDA-MB-435; assay: Antitumor activity against human MDA-MB-435 cells after 48 hrs by SRB assay; conditions: MDA-MB-435, 48 h; procedure, shortened: as §1
[3] = tested on: SR; assay: Antitumor activity against human SR cells after 48 hrs by SRB assay
Procedure, shortened: (§2)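 NCI60 panel cells grown in RPMI 1640 with 5% FBS and 2 mM L-glutamine, plated at 5000–40,000 cells/well and preincubated 24 h at 37 °C, 5% CO₂. Compound was added from DMSO at five concentrations, 10-fold or 1/2 log dilutions, then incubated 48 h.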

[4] = tested on: LOX IMVI; assay: Antitumor activity against human LOXIMVI cells after 48 hrs by SRB assay; procedure, shortened: as §1
[5] = tested on: OVCAR-4; assay: Antitumor activity against human OVCAR4 cells after 48 hrs by SRB assay; conditions: OVCAR-4, 48 h; procedure, shortened: as §1
[6] = tested on: TK-10; assay: Antitumor activity against human TK10 cells after 48 hrs by SRB assay; conditions: TK-10, 48 h; procedure, shortened: as §2
[7] = tested on: RXF 393; assay: Antitumor activity against human RXF393 cells after 48 hrs by SRB assay; conditions: RXF 393, 48 h; procedure, shortened: as §1
[8] = tested on: PC-3; assay: Cytotoxicity against human PC3 cells assessed as cellular growth at 10 uM after 48 hrs by SRB assay
Procedure, shortened: (§3)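 NCI-60 panel lines grown in RPMI 1640 with 5% FBS and 2 mM L-glutamine. Plated at 5000–40,000 cells/well and preincubated 24 h at 37 °C, 5% CO₂, with time-zero plates fixed in TCA. Compounds, dissolved in DMSO and diluted in medium, were applied for 48 h. Cells were TCA-fixed (10% final for adherent, 16% for suspension) and stained with 0.4% SRB in 1% acetic acid. Dye was solubilised in 10 mM Tris base and read at 515 nm; growth was expressed as a percentage of untreated control.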

[9] = tested on: LOX IMVI; assay: Cytotoxicity against human LOXIMVI cells assessed as cellular growth at 10 uM after 48 hrs by SRB assay
Procedure, shortened: (§4)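 NCI60 single-dose screen of cells in RPMI 1640 with 5% FBS and 2 mM L-glutamine, preincubated 24 h at 37 °C, 5% CO₂. Cells were then exposed 48 h to compound added from DMSO stock. TCA-fixed, stained with 0.4% SRB in 1% acetic acid, dye solubilised in 10 mM Tris base and read at 515 nm. Growth is given as percent of untreated control.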

[10] = tested on: SW-620; assay: Antitumor activity against human SW620 cells after 48 hrs by SRB assay; conditions: SW-620, 48 h; procedure, shortened: as §2
[11] = tested on: SN12C; assay: Cytotoxicity against human SN12C cells assessed as cellular growth at 10 uM after 48 hrs by SRB assay; procedure, shortened: as §3
[12] = tested on: HCC 2998; assay: Antitumor activity against human HCC2998 cells after 48 hrs by SRB assay; conditions: HCC 2998, 48 h; procedure, shortened: as §1
[13] = tested on: HOP-62; assay: Cytotoxicity against human HOP62 cells assessed as cellular growth at 10 uM after 48 hrs by SRB assay; procedure, shortened: as §4
[14] = tested on: UACC-257; assay: Antitumor activity against human UACC257 cells after 48 hrs by SRB assay; conditions: UACC-257, 48 h; procedure, shortened: as §2
[15] = tested on: SK-MEL-5; assay: Antitumor activity against human SK-MEL-5 cells after 48 hrs by SRB assay; conditions: SK-MEL-5, 48 h; procedure, shortened: as §2
[16] = tested on: SF-295; assay: Antitumor activity against human SF295 cells after 48 hrs by SRB assay; conditions: SF-295, 48 h; procedure, shortened: as §1
[17] = tested on: SK-OV-3; assay: Cytotoxicity against human SKOV3 cells assessed as cellular growth at 10 uM after 48 hrs by SRB assay; procedure, shortened: as §3
[18] = tested on: UACC-62; assay: Cytotoxicity against human UACC62 cells assessed as cellular growth at 10 uM after 48 hrs by SRB assay; procedure, shortened: as §3
[19] = tested on: SK-OV-3; assay: Antitumor activity against human SKOV3 cells after 48 hrs by SRB assay; conditions: SK-OV-3, 48 h; procedure, shortened: as §2
[20] = tested on: Malme-3M; assay: Antitumor activity against human MALME-3M cells after 48 hrs by SRB assay; procedure, shortened: as §1
[21] = tested on: OVCAR-8; assay: Cytotoxicity against human OVCAR8 cells assessed as cellular growth at 10 uM after 48 hrs by SRB assay; procedure, shortened: as §3
[22] = read-out: LC50 (the source's name)
[23] = read-out: pLC50 (the source's name) (converted)

## COc1cc(/C(=C2\O[C@@H]([C@H]3COC(C)(C)O3)[C@H]3OC(C)(C)O[C@@H]23)c2ccc3ccccc3c2)cc(OC)c1OC
[1]; read-out: GI50
  GI50: 3.49 µM
[1]; [22]
  CC50: > 100 µM
[1]; read-out: TGI
  TGI: 60 µM
[1]; read-out: pGI50 (converted)
  GI50: 3.47 µM
[1]; [23]
  CC50: > 100 µM
[1]; read-out: pTGI (converted)
  TGI: 60.3 µM
[2]
  GI50: 3.61 µM
  TGI: 17.5 µM
[2]; [22]
  CC50: > 100 µM
[3]; read-out: GI50
  GI50: > 100 µM
[3]; [22]
  CC50: > 100 µM
[3]; read-out: TGI
  TGI: > 100 µM
[3]; read-out: pGI50 (converted)
  GI50: 100 µM
[3]; [23]
  CC50: > 100 µM
[3]; read-out: pTGI
  TGI: > 100 µM
[4]
  GI50: 3.39 µM
  TGI: 19.8 µM
[4]; [22]
  CC50: > 100 µM
[5]; read-out: GI50
  GI50: 2.82 µM
[5]; [22]
  CC50: > 100 µM
[5]; read-out: TGI
  TGI: 6.02 µM
[5]; read-out: pGI50 (converted)
  GI50: 14.1 µM
[5]; [23]
  CC50: > 100 µM
[5]; read-out: pTGI (converted)
  TGI: 11 µM
[6]; read-out: GI50
  GI50: 3.2 µM
[6]; [22]
  CC50: > 100 µM
[6]; read-out: TGI
  TGI: 7.2 µM
[6]; read-out: pGI50 (converted)
  GI50: 3.16 µM
[6]; [23]
  CC50: > 100 µM
[6]; read-out: pTGI (converted)
  TGI: 7.24 µM
[7]
  GI50: 2.54 µM
  TGI: 5.99 µM
[7]; [22]
  CC50: 32.6 µM
[8]
  Activity: 26.98%
[9]
  Activity: 46.36%
[10]; read-out: GI50
  GI50: 4.31 µM
[10]; [22]
  CC50: > 100 µM
[10]; read-out: TGI
  TGI: > 100 µM
[10]; read-out: pGI50 (converted)
  GI50: 4.27 µM
[10]; [23]
  CC50: > 100 µM
[10]; read-out: pTGI
  TGI: > 100 µM
[11]
  Activity: 24.83%
[12]; read-out: GI50
  GI50: 6.47 µM
[12]; [22]
  CC50: > 100 µM
[12]; read-out: TGI
  TGI: > 100 µM
[12]; read-out: pGI50 (converted)
  GI50: 6.46 µM
[12]; [23]
  CC50: > 100 µM
[12]; read-out: pTGI (converted)
  TGI: > 100 µM
[13]
  Activity: 47.96%
[14]; read-out: GI50
  GI50: 4.28 µM
[14]; [22]
  CC50: > 100 µM
[14]; read-out: TGI
  TGI: 23.8 µM
[14]; read-out: pGI50 (converted)
  GI50: 4.27 µM
[14]; [23]
  CC50: > 100 µM
[14]; read-out: pTGI (converted)
  TGI: 24 µM
[15]
  GI50: 4.07 µM
  LC50: 51.4 µM
  TGI: 15.4 µM
[16]; read-out: GI50
  GI50: 6.92 µM
[16]; [22]
  CC50: > 100 µM
[16]; read-out: TGI
  TGI: 52.1 µM
[16]; read-out: pGI50 (converted)
  GI50: 6.92 µM
[16]; [23]
  CC50: > 100 µM
[16]; read-out: pTGI (converted)
  TGI: 52.5 µM
[17]
  Activity: 51.39%
[18]
  Activity: 46.5%
[19]; read-out: GI50
  GI50: 4.37 µM
[19]; [22]
  CC50: > 100 µM
[19]; read-out: TGI
  TGI: > 100 µM
[19]; read-out: pGI50 (converted)
  GI50: 17.8 µM
[19]; [23]
  CC50: > 100 µM
[19]; read-out: pTGI (converted)
  TGI: > 100 µM
[20]
  GI50: 2.07 µM
  LC50 (concentration killing 50% of cells present at time zero): > 100 µM
  TGI: 5.59 µM
[21]
  Activity: 18.91%
